Experimental data from ChEMBL document CHEMBL1126775, “A pharmacological, crystallographic, and quantum chemical study of new inotropic agents” (J Med Chem, 1993).

Experiments:
Cavia porcellus [1] = species on record: Cavia porcellus; assay: Inotropic response in electrically driven left atrium from reserpine-treated guinea pig with 8-pH (10 e-5)at the concentration of 10 e-5 M; assay type: functional, Cardiac atrium
Method in brief: (§1)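 Guinea pigs pretreated with reserpine 2 mg/kg ip at 48 and 24 h before sacrifice; atria unresponsive to tyramine 2 μg/mL used. Left atrium paced at 1.5 Hz (3-ms square pulses, 10–20% above threshold, 0.5 g load). 8-Phenyltheophylline 10 μM preincubated 20 min after 90 min equilibration, then agents added cumulatively, 5 min each. Isometric developed tension as % over control; six assays from six experiments.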

Cavia porcellus [2] = species on record: Cavia porcellus; assay: Inotropic response in electrically driven left atrium from reserpine-treated guinea pig with 8-pH (10 e-5)at the concentration of 10 e-4 M; assay type: functional, Cardiac atrium; method in brief: as §1
Cavia porcellus [3] = species on record: Cavia porcellus; assay: Inotropic effect in electrically driven left atrium from reserpine-treated guinea pig at the concentration of 10 e-3 M; assay type: functional, Cardiac atrium
Method in brief: (§2)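 Atria from reserpine-pretreated guinea pigs (2 mg/kg ip, 48 and 24 h), tyramine-unresponsive only. Left atrium loaded 0.5 g, paced at 1.5 Hz with 3-ms square pulses at 10–20% above threshold. Equilibrated 90 min. Agents added cumulatively, 5 min per concentration. Isometric developed tension expressed as % increase over control.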

Cavia porcellus [4] = species on record: Cavia porcellus; assay: Inotropic response in electrically driven left atrium from reserpine-treated guinea pig without ADA at the concentration of 2 x 10 e-3 M; assay type: functional, Cardiac atrium
Method in brief: (§3)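 Control arm: electrically driven left atrium (1.5 Hz, 3-ms pulses, 0.5 g load) from guinea pigs given reserpine 2 mg/kg ip at 48 and 24 h, tyramine-unresponsive; no adenosine deaminase. Cumulative additions after 90 min equilibration, 5 min per concentration. Isometric developed tension, % over control; six assays from six experiments.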

Cavia porcellus [5] = species on record: Cavia porcellus; assay: Inotropic response in electrically driven left atrium from reserpine-treated guinea pig with 8-pH (10 e-5)at the concentration of 10 e-3 M; assay type: functional, Cardiac atrium; method in brief: as §1
Cavia porcellus [6] = species on record: Cavia porcellus; assay: Inotropic response in electrically driven left atrium from reserpine-treated guinea pig with ADA (2 units/ml) at the concentration of 10 e-5 M (% inhibition of contractile response) (p<0.001); assay type: functional, Cardiac atrium
Cavia porcellus [7] = species on record: Cavia porcellus; assay: Inotropic response in electrically driven left atrium from reserpine-treated guinea pig without ADA at the concentration of 10 e-4 M; assay type: functional, Cardiac atrium; method in brief: as §3
Cavia porcellus [8] = species on record: Cavia porcellus; assay: Effect on frequency rate of spontaneously beating atria from reserpine treated guinea pigs at the concentration of 10 e-3 M; assay type: functional
Cavia porcellus [9] = species on record: Cavia porcellus; assay: Inotropic response in electrically driven left atrium from reserpine-treated guinea pig without VER at the concentration of 2 x 10 e-3 M; assay type: functional, Cardiac atrium
Method in brief: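 Control arm without verapamil: left atrium from reserpinized guinea pigs (2 mg/kg ip, 48 and 24 h before), tyramine-unresponsive, paced at 1.5 Hz (3-ms pulses). Agents added cumulatively after 90 min equilibration, recorded 5 min each. Isometric developed tension as % increase over control; seven assays from seven experiments.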

Cavia porcellus [10] = species on record: Cavia porcellus; assay: Inotropic response in electrically driven left atrium from reserpine-treated guinea pig with ADA (2 units/ml) at the concentration of 5 x 10 e-4 M; assay type: functional, Cardiac atrium
Method in brief: (§4)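 Reserpinized guinea pigs (2 mg/kg ip, 48 and 24 h before death), tyramine-unresponsive atria. Electrically driven left atrium (1.5 Hz, 3-ms pulses, 0.5 g load) preincubated 20 min with adenosine deaminase after 90 min equilibration. Agents added cumulatively, 5 min per concentration. Developed tension recorded isometrically, % increase over control or % inhibition; six assays from six experiments, Student's t test.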

Cavia porcellus [11] = species on record: Cavia porcellus; assay: Inotropic effect in electrically driven left atrium from reserpine-treated guinea pig at the concentration of 5 x 10 e-5 M; assay type: functional, Cardiac atrium; method in brief: as §2
Cavia porcellus [12] = species on record: Cavia porcellus; assay: Effect on frequency rate of spontaneously beating atria from reserpine treated guinea pigs at the concentration of 10 e-4 M; assay type: functional
Cavia porcellus [13] = species on record: Cavia porcellus; assay: Inotropic response in electrically driven left atrium from reserpine-treated guinea pig with 8-pH (10 e-5)at the concentration of 2 x 10 e-3 M; assay type: functional, Cardiac atrium; method in brief: as §1
Cavia porcellus [14] = species on record: Cavia porcellus; assay: Inotropic response in electrically driven left atrium from reserpine-treated guinea pig without ADA at the concentration of 10 e-5 M; assay type: functional, Cardiac atrium; method in brief: as §3
Cavia porcellus [15] = species on record: Cavia porcellus; assay: Inotropic response in electrically driven left atrium from reserpine-treated guinea pig with 8-pH (10 e-5)at the concentration of 5 x 10 e-4 M; assay type: functional, Cardiac atrium; method in brief: as §1
Cavia porcellus [16] = species on record: Cavia porcellus; assay: Inotropic response in electrically driven left atrium from reserpine-treated guinea pig with 8-pH (10 e-5)at the concentration of 5 x 10 e-5 M; assay type: functional, Cardiac atrium; method in brief: as §1
Cavia porcellus [17] = species on record: Cavia porcellus; assay: Inotropic effect in electrically driven left atrium from reserpine-treated guinea pig without 8-phenyl theophylline at the concentration of 5 x 10 e-4 M; assay type: functional, Cardiac atrium
Method in brief: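 Paced left atrium from reserpine-pretreated, tyramine-unresponsive guinea pigs (0.5 g load, 1.5 Hz, 3-ms pulses). Cumulative additions of agent, 5 min each, with no 8-phenyltheophylline present. Developed tension as % increase over control. Mean ± SEM of six assays from six experiments; Student's t test against the 8-phenyltheophylline-treated preparations.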

Cavia porcellus [18] = species on record: Cavia porcellus; assay: Inotropic response in electrically driven left atrium from reserpine-treated guinea pig with 8-phenyl theophylline (10 e-5)at the concentration of 5 x 10 e-4 M; assay type: functional, Cardiac atrium; method in brief: as §1
Cavia porcellus [19] = species on record: Cavia porcellus; assay: Inotropic response in electrically driven left atrium from reserpine-treated guinea pig with ADA (2 units/ml) at the concentration of 10 e-5 M; assay type: functional, Cardiac atrium; method in brief: as §4
Cavia porcellus [20] = species on record: Cavia porcellus; assay: Inotropic response in electrically driven left atrium from reserpine-treated guinea pig with 8-phenyl theophylline (10 e-5)at the concentration of 10 e-3 M; assay type: functional, Cardiac atrium; method in brief: as §1
Cavia porcellus [21] = species on record: Cavia porcellus; assay: Inotropic response in electrically driven left atrium from reserpine-treated guinea pig without ADA at the concentration of 5 x 10 e-4 M; assay type: functional, Cardiac atrium; method in brief: as §3
Cavia porcellus [22] = species on record: Cavia porcellus; assay: Inotropic response in electrically driven left atrium from reserpine-treated guinea pig with 8-phenyl theophylline (10 e-5)at the concentration of 2 x 10 e-3 M; assay type: functional, Cardiac atrium; method in brief: as §1
Cavia porcellus [23] = species on record: Cavia porcellus; assay: Inotropic response in electrically driven left atrium from reserpine-treated guinea pig with 8-phenyl theophylline (10 e-5) at the concentration of 10 e-5 M; assay type: functional, Cardiac atrium; method in brief: as §1
Cavia porcellus [24] = species on record: Cavia porcellus; assay: Inotropic response in electrically driven left atrium from reserpine-treated guinea pig with 8-phenyl theophylline (10 e-5)at the concentration of 5 x 10 e-5 M; assay type: functional, Cardiac atrium; method in brief: as §1
Cavia porcellus [25] = species on record: Cavia porcellus; assay: Inotropic response in electrically driven left atrium from reserpine-treated guinea pig with 8-phenyl theophylline (10 e-5)at the concentration of 10 e-4 M; assay type: functional, Cardiac atrium; method in brief: as §1

Row | Structure (SMILES) | Increase (Cavia porcellus [3]) | Increase (Cavia porcellus [4]) | Increase (Cavia porcellus [7]) | Increase (Cavia porcellus [8]) | Increase (Cavia porcellus [9]) | Increase (Cavia porcellus [10]) | Increase (Cavia porcellus [11]) | Increase (Cavia porcellus [12]) | Increase (Cavia porcellus [14]) | Increase (Cavia porcellus [17]) | also measured
1 | CC(=O)c1cc(C#N)c(O)nc1C | 58.73% | 84.6% | 12.61% | 21.93% | 94.47% | 20.37% | 25.17% | 6.62% | 5.26% | 48.18% | Increase (Cavia porcellus [1]): 7.75%; Increase (Cavia porcellus [2]): 23.03%; Increase (Cavia porcellus [5]): 50.44%; Increase (Cavia porcellus [6]): 3.42%; Increase (Cavia porcellus [13]): 58.97%; Increase (Cavia porcellus [15]): 40.37%; Increase (Cavia porcellus [16]): 11.59%
2 | CC1CC(=O)c2ccc(O)nc2C1 (stereo not given) | 48.86% | 67.12% | 27.6% | 19.68% | 75.51% | 14.35% | 19.17% | 3.29% | 15.78% | 38.88% | Increase (Cavia porcellus [18]): 15.18%; Increase (Cavia porcellus [19]): 2.48%; Increase (Cavia porcellus [20]): 25.45%; Increase (Cavia porcellus [21]): 36.16%; Increase (Cavia porcellus [22]): 52.56%; Increase (Cavia porcellus [23]): 0.29%; Increase (Cavia porcellus [24]): 3.95%; Increase (Cavia porcellus [25]): 8.67%
